Screening data (PubChem)
CHRM4 antagonist: blocks acetylcholine activation of human M4 receptor | P08173 | CHO-hM4 cells, ACh EC80, Fluo-8 calcium fluorescence | inhibition, % at 3 µM | hit rate 0.73% among 360,000 | AID 624125;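 active means inhibition above its plate's cutoff, the mean inhibition of sample wells plus 3 SD, cut at about 27% in these data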;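 further: 0% = acetylcholine EC80 with DMSO and 100% = DMSO without agonist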
Target sequence (P08173 whole entry, looked up): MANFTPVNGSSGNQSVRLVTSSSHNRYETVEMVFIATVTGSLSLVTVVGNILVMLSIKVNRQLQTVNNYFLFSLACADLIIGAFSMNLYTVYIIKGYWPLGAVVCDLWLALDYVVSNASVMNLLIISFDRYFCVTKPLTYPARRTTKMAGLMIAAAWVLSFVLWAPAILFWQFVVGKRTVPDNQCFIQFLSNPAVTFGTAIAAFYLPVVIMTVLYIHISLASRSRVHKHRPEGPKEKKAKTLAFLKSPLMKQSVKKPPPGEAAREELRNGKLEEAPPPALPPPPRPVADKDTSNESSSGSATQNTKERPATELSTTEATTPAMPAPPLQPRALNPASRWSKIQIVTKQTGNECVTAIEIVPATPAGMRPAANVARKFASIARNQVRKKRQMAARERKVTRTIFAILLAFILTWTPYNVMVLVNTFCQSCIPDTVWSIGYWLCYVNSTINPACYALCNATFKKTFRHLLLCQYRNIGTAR
CHRM4 agonist: agonists of human muscarinic M4 receptor (CHRM4) | CHO-K1 hM4/Gqi5, Fluo-8 calcium fluorescence; vehicle 0%, full acetylcholine response 100% | activation, % at 3 µM | hit rate 0.14% among 360,000 | AID 624127;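 active means activation above the run mean over all test wells plus 3 SD, cut at about 32% in these data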;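 further: peak over basal fluorescence ratio per well then scaled between controls; 0% = DMSO wells and 100% = acetylcholine at EC100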
CHRM5 antagonist: blocks acetylcholine activation of human M5 receptor; inhibition, % at 3 µM; hit rate 0.59% among 360,000; CHO-hM5 cells, Fluo-8 calcium fluorescence, ACh EC80;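 active means inhibition above a per-plate cutoff, the mean of that plate's test compounds plus 3 SD, cut at about 27% in these data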;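 further: 0% = acetylcholine EC80 with DMSO and 100% = DMSO without agonist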
M5 ag: agonists of human muscarinic M5 receptor (CHRM5); AID 624037; CHO-K1 hM5 cells, Fluo-8 calcium fluorescence; 0% DMSO wells, 100% maximal acetylcholine response; activation, % at 3 µM; hit rate 0.19% among 360,000; P08912;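 active means activation above the run's mean over test compounds plus 3 SD, cut at about 23% in these data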;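 further: signal is peak over basal fluorescence ratio across the kinetic read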
M5 PAM: CHRM5 positive allosteric modulation; CHO-K1 hM5, Fluo-8 calcium, ACh EC20 PAM; 0% = ACh EC20, 100% = ACh EC100; activation, % at 3 µM; hit rate 0.3% among 360,000; AID 624038;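 active means activation above the run cutoff, the mean activation of all test compounds plus 3 SD, cut at about 18% in these data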
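System – CHO-K1 hM5 cells · Compound – 3 µM, single dose · Incubation – compound preincubation 140 s before EC20 acetylcholine addition · Technique – Fluo-8 calcium fluorescence · Measure – Max/basal fluorescence ratio as % of EC20–EC100 ACh window · Benchmarks – low control EC20 acetylcholine (0%), high control EC100 acetylcholine (100%) · Replication – singlicate, one well per test compound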
M4 PAM: CHRM4 positive allosteric modulation; CHO-K1 hM4/Gqi5, Fluo-8 calcium fluorescence, ACh EC20; 0% = ACh EC20, 100% = maximal ACh; hit rate 0.4% among 360,000; activation, % at 3 µM; P08173;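 active means activation above its plate's cutoff, the mean activation of sample wells plus 3 SD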
Numbers without * were called inactive. The list is not random: actives were taken first. Their share in the collection is about 1.8%.

How did COCCCNC(=O)c1cccc2c(-c3ccnn3C)coc12 do in these assays?
CHRM4 antagonist: 3; CHRM4 agonist: 1; CHRM5 antagonist: -2; M5 ag: 3; M5 PAM: -4; M4 PAM: 5

How did C=CCn1c(O)c(N=NC(=O)CNC(=O)Cc2ccccc2)c2ccccc21 do in these assays?
CHRM4 antagonist: -17; CHRM4 agonist: 0; CHRM5 antagonist: 6; M5 ag: -1; M5 PAM: 2; M4 PAM: 3

What do the screens show for `COc1cc2[nH]c(C(=O)NCc3ccccc3)cc2c(OC)c1OC`?
CHRM4 antagonist: 0; CHRM4 agonist: 1; CHRM5 antagonist: 1; M5 ag: -2; M5 PAM: -1; M4 PAM: 0

How did CCN1CCN(c2ccc(NC(=O)CC3OC(=O)c4ccccc43)cc2C)CC1 (stereo not given) do in these assays?
CHRM4 antagonist: -3; CHRM4 agonist: 0; CHRM5 antagonist: 2; M5 ag: -3; M5 PAM: -3; M4 PAM: 1

What do the screens show for `CSc1ccc(CN2CCN(C3CCCC3)C(CCO)C2)cc1` (stereo not given)?
CHRM4 antagonist: 57*; CHRM4 agonist: 2; CHRM5 antagonist: 0; M5 ag: -15; M5 PAM: -1; M4 PAM: -27

What do the screens show for `CCc1ccc(C(=O)Nc2ccc3c(c2)n(C)c(=O)n3C)cc1`?
CHRM4 antagonist: -6; CHRM4 agonist: 1; CHRM5 antagonist: -18; M5 ag: 2; M5 PAM: 24*; M4 PAM: -4

How did CCOC(=O)CCCCCC(=O)Nc1ccc2c(c1)C(=O)N([C@@H](C)CO)C[C@@H](C)[C@H](CN(C)S(=O)(=O)c1cccs1)OCCCC[C@H](C)O2 do in these assays?
CHRM4 antagonist: 2; CHRM4 agonist: -1; CHRM5 antagonist: 7; M5 ag: -1; M5 PAM: -1; M4 PAM: 8

Results for O=C(CSc1ccccc1)NNC(=O)c1ccccc1O ?
CHRM4 antagonist: -2; CHRM4 agonist: 2; CHRM5 antagonist: -9; M5 ag: -3; M5 PAM: 9; M4 PAM: 3

What do the screens show for `O=c1c(Cl)c(N2CCNCC2)cnn1C12CC3CC(CC(C3)C1)C2`?
CHRM4 antagonist: 31*; CHRM4 agonist: 0; CHRM5 antagonist: 11; M5 ag: -11; M5 PAM: -6; M4 PAM: -21

How did O=C(O)c1ccccc1-c1c2cc(I)c(=O)c(I)c-2oc2c(I)c(O)c(I)cc12 do in these assays?
CHRM4 antagonist: 57*; CHRM4 agonist: 254*; CHRM5 antagonist: 38*; M5 ag: 107*; M5 PAM: -20; M4 PAM: -19

How did Clc1ccc(OCc2nnc(SCCN3CCCCC3)n2Cc2ccco2)cc1 do in these assays?
CHRM4 antagonist: 58*; CHRM4 agonist: 1; CHRM5 antagonist: 12; M5 ag: -7; M5 PAM: -17; M4 PAM: -27

Results for COc1ccc(CCn2c(=O)[nH]c3cc(C(=O)NCCN4CCOCC4)ccc3c2=O)cc1OC ?
CHRM4 antagonist: 21; CHRM4 agonist: 4; CHRM5 antagonist: -6; M5 ag: -1; M5 PAM: 12; M4 PAM: 29*

Results for Cn1nc(C(=O)OCC(=O)c2ccc(Cl)cc2)c2ccccc2c1=O ?
CHRM4 antagonist: -6; CHRM4 agonist: 3; CHRM5 antagonist: 4; M5 ag: 0; M5 PAM: 5; M4 PAM: 16*

How did CC1([N+](=O)[O-])COC2(OC1)C(=O)Nc1ccccc12 (stereo not given) do in these assays?
CHRM4 antagonist: 48*; CHRM4 agonist: 0; CHRM5 antagonist: 8; M5 ag: -3; M5 PAM: 0; M4 PAM: -18

How did O=C(NC(NC(=S)Nc1cccc(C(=O)O)c1)C(Cl)(Cl)Cl)OCc1ccccc1 (stereo not given) do in these assays?
CHRM4 antagonist: -6; CHRM4 agonist: 1; CHRM5 antagonist: -6; M5 ag: 1; M5 PAM: 6; M4 PAM: 11

How did COc1ccc(S(=O)(=O)N2CCOC23CCN(S(=O)(=O)c2cc(F)ccc2F)CC3)cc1 do in these assays?
CHRM4 antagonist: 5; CHRM4 agonist: 5; CHRM5 antagonist: 11; M5 ag: -2; M5 PAM: -8; M4 PAM: -7

How did CCCC(=O)N1CCN(c2ccc(NC(=O)c3cc4ccccc4o3)cc2Cl)CC1 do in these assays?
CHRM4 antagonist: 38*; CHRM4 agonist: 19; CHRM5 antagonist: 21; M5 ag: 3; M5 PAM: -20; M4 PAM: -21

How did CCOC(=O)C=C1CCN(c2ncc(C(F)(F)F)cc2Cl)CC1 do in these assays?
CHRM4 antagonist: -4; CHRM4 agonist: 0; CHRM5 antagonist: 5; M5 ag: 0; M5 PAM: -6; M4 PAM: -3

Results for c1ccc(COc2ccc(OCCCN3CCCC3)cc2)cc1 ?
CHRM4 antagonist: 9; CHRM4 agonist: 4; CHRM5 antagonist: 9; M5 ag: -5; M5 PAM: -17; M4 PAM: -25

Results for Cc1cccc(NC(=O)CSc2nnc(CNC(=O)c3ccco3)o2)c1 ?
CHRM4 antagonist: 7; CHRM4 agonist: 1; CHRM5 antagonist: 12; M5 ag: 0; M5 PAM: -8; M4 PAM: -4

Results for O=C(NCc1ccc(F)cc1)NC(=O)c1ccc(Cl)cc1 ?
CHRM4 antagonist: 5; CHRM4 agonist: 1; CHRM5 antagonist: 7; M5 ag: -4; M5 PAM: -3; M4 PAM: 6

How did O=C(CN1CCN(c2ccc(O)cc2)CC1)NC(=O)NCc1ccco1 do in these assays?
CHRM4 antagonist: -14; CHRM4 agonist: 1; CHRM5 antagonist: -8; M5 ag: 0; M5 PAM: 19*; M4 PAM: 11

Results for COC(=O)c1c(C)[nH]c(C(=O)C(C)OC(=O)c2c(C)noc2C)c1C (stereo not given) ?
CHRM4 antagonist: -5; CHRM4 agonist: 4; CHRM5 antagonist: 11; M5 ag: 4; M5 PAM: -2; M4 PAM: 2

How did CC(C)(O)C#Cc1ccc(CN2CCN(C3CCCCC3)C(CCO)C2)s1 (stereo not given) do in these assays?
CHRM4 antagonist: 27*; CHRM4 agonist: 0; CHRM5 antagonist: -2; M5 ag: -8; M5 PAM: 4; M4 PAM: -22

What do the screens show for `COc1ccc(C(=O)N2CCN(C)C(=O)[C@@H]2C)cc1OC1CCN(C(C)=O)CC1`?
CHRM4 antagonist: -5; CHRM4 agonist: 1; CHRM5 antagonist: 4; M5 ag: -3; M5 PAM: -4; M4 PAM: 3
